# Columns and labels:
# [1] = target: T1, Angiotensin II receptor (Rattus norvegicus) (UniProt P29089+P25095+P35351); assay: Angiotensin II receptor agonist activity was tested in rat isolated uterus assay using [Asp1,Ile5]ANG II (human angiotensin II) as the standard; format: functional, tissue-based
# Summary of the method: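 Uterine horns from diethylstilbestrol-primed virgin Sprague-Dawley rats (150–250 g), defatted and halved. Each half held at 1 g tension in a 3-mL bath at pH 7.0, oxygen-gassed (150 mM NaCl, 5.6 mM KCl, 0.18 mM CaCl2, 1.8 mM NaHCO3, 1.4 mM glucose). Contractions recorded isotonically. Agonism measured by matching each response to an equivalent response to human ANG II. Mean ± SEM.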
# [2] = target: T2, Angiotensin II receptor (Rattus norvegicus, UniProt P29089+P25095+P35351); assay: Angiotensin II receptor antagonist activity was tested in rat isolated uterus assay using [Asp1,Ile5]ANG II (human angiotensin II) as the standard; format: functional, tissue-based
# T2 sequence (P29089 whole entry): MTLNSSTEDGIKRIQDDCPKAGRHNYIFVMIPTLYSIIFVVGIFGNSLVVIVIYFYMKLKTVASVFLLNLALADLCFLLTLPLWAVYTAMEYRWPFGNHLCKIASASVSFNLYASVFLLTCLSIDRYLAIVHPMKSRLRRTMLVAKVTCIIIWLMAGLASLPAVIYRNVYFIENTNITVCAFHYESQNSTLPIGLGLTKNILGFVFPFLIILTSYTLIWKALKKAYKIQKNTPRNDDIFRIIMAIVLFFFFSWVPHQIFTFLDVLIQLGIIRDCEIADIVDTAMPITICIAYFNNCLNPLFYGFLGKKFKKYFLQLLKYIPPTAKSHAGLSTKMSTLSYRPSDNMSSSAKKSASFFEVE
# T2 sequence (P25095 whole entry): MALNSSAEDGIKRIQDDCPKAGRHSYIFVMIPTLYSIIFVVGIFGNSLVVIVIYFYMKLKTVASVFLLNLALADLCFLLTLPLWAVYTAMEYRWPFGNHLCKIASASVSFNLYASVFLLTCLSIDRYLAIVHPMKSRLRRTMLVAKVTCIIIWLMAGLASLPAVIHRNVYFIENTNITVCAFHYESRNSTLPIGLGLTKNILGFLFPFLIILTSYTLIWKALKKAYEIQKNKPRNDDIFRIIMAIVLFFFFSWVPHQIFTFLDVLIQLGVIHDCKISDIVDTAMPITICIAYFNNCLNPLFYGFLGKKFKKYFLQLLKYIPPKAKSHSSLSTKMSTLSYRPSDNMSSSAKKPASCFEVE
# T2 sequence (P35351 whole entry): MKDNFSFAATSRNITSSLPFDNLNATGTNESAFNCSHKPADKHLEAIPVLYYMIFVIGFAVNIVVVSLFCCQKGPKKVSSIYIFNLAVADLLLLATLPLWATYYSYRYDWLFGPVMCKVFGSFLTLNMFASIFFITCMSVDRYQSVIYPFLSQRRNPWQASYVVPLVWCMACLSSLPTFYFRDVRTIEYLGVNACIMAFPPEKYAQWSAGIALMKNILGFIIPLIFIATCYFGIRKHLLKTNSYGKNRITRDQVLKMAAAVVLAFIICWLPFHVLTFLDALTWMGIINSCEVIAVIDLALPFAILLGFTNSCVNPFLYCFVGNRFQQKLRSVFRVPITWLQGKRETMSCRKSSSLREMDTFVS
# Summary of the method: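 Defatted, halved uterine horns from diethylstilbestrol-primed virgin Sprague-Dawley rats (150–250 g), at 1 g tension in a 3-mL bath at pH 7.0, oxygen-gassed (150 mM NaCl, 5.6 mM KCl, 0.18 mM CaCl2, 1.8 mM NaHCO3, 1.4 mM glucose). Isotonic recording of contraction. pA2 is the negative log of the antagonist concentration that cuts the response to an EC50 dose of human ANG II down to the response to half the EC50 dose. Mean ± SEM.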
# [3] = target: T1, Angiotensin II receptor (Rattus norvegicus); assay: Compound was evaluated for the antagonistic activity against rat Angiotensin II receptor by using isometric bioassay system; format: functional
smiles,measurement,setting,value
CC[C@H](C)[C@H](NC(=O)[C@@H](NC(=O)[C@H](CCCN=C(N)N)NC(=O)CNC)C(C)C)C(=O)N[C@H](C(=O)N[C@@H](Cc1c[nH]cn1)C(=O)N1CCC[C@@H]1C(=O)N[C@@H](Cc1ccccc1)C(=O)O)[C@@H](C)CC,Activity,[1],0.2%
"CC[C@H](C)[C@H](NC(=O)C1CCCN1C(=O)[C@H](Cc1c[nH]cn1)NC(=O)[C@@H](NC(=O)[C@H](Cc1ccc(O)cc1)NC(=O)[C@@H](NC(=O)[C@H](CCCN=C(N)N)NC(=O)CNC)C(C)C)[C@@H](C)CC)C(=O)O (single isomer, unassigned)",Activity,[1],< 0.1%
CC[C@H](C)[C@H](NC(=O)[C@@H]1CCCN1C(=O)[C@H](Cc1c[nH]cn1)NC(=O)[C@@H](NC(=O)[C@H](Cc1ccccc1)NC(=O)[C@@H](NC(=O)[C@H](CCCN=C(N)N)NC(=O)CNC)C(C)C)[C@@H](C)CC)C(=O)O,Activity,[1],< 0.1%
same,pA2,[2],6.7
CC[C@H](C)[C@H](NC(=O)[C@H](Cc1ccc(OC)cc1)NC(=O)[C@@H](NC(=O)[C@H](CCCN=C(N)N)NC(=O)[C@H](C)N)C(C)C)C(=O)N[C@@H](Cc1c[nH]cn1)C(=O)N1CCC[C@H]1C(=O)N[C@@H](Cc1ccccc1)C(=O)O,pA2,[2],< 6
CC[C@H](C)[C@H](NC(=O)[C@H](Cc1ccccc1)NC(=O)[C@@H](NC(=O)[C@H](CCCN=C(N)N)NC(=O)CNC)C(C)C)C(=O)N[C@@H](Cc1c[nH]cn1)C(=O)N1CCC[C@H]1C(=O)N[C@@H](Cc1ccccc1)C(=O)O,Activity,[1],22%
same,pA2,[2],7.9
CC[C@H](C)[C@H](NC(=O)[C@H]1CCCN1C(=O)[C@H](Cc1c[nH]cn1)NC(=O)[C@@H](NC(=O)[C@@H](Cc1ccccc1)NC(=O)[C@@H](NC(=O)[C@H](CCCN=C(N)N)NC(=O)CNC)C(C)C)[C@@H](C)CC)C(=O)O,Activity,[1],< 0.1%
same,pA2,[2],< 5
CC[C@H](C)[C@H](NC(=O)[C@H](Cc1ccc(OC)cc1)NC(=O)[C@@H](NC(=O)[C@H](CCCN=C(N)N)NC(=O)CNC)C(C)C)C(=O)N[C@@H](Cc1c[nH]cn1)C(=O)N1CCC[C@H]1C(=O)N[C@@H](Cc1ccccc1)C(=O)O,Activity,[3],8.1
same,Activity,[1],< 0.1%
same,pA2,[2],7.5
CC[C@H](C)[C@H](NC(=O)[C@@H](Cc1ccccc1)NC(=O)[C@@H](NC(=O)[C@H](CCCN=C(N)N)NC(=O)CNC)C(C)C)C(=O)N[C@@H](Cc1c[nH]cn1)C(=O)N1CCC[C@@H]1C(=O)N[C@@H](Cc1ccccc1)C(=O)O,Activity,[1],< 0.1%
same,pA2,[2],< 5.5
CCOc1ccc(C[C@H](NC(=O)[C@@H](NC(=O)[C@H](CCCN=C(N)N)NC(=O)CNC)C(C)C)C(=O)N[C@H](C(=O)N[C@@H](Cc2c[nH]cn2)C(=O)N2CCC[C@H]2C(=O)N[C@@H](Cc2ccccc2)C(=O)O)[C@@H](C)CC)cc1,Activity,[1],0.2%
same,pA2,[2],< 6
CC[C@H](C)[C@H](NC(=O)[C@@H](NC(=O)[C@@H](NC(=O)[C@H](CCCN=C(N)N)NC(=O)CNC)C(C)C)[C@H](C)O)C(=O)N[C@@H](Cc1c[nH]cn1)C(=O)N1CCC[C@@H]1C(=O)N[C@@H](Cc1ccccc1)C(=O)O,Activity,[1],2%
CC[C@H](C)[C@H](NC(=O)[C@@H](Cc1ccc(O)cc1)NC(=O)[C@@H](NC(=O)[C@H](CCCN=C(N)N)NC(=O)CNC)C(C)C)C(=O)N[C@@H](Cc1c[nH]cn1)C(=O)N1CCC[C@@H]1C(=O)N[C@@H](Cc1ccccc1)C(=O)O,Activity,[1],2%
CC[C@H](C)[C@H](NC(=O)[C@H](Cc1ccc(OC)cc1)NC(=O)[C@@H](NC(=O)[C@H](CCCN=C(N)N)NC(=O)[C@@H]1CCCN1)C(C)C)C(=O)N[C@@H](Cc1c[nH]cn1)C(=O)N1CCC[C@@H]1C(=O)N[C@@H](Cc1ccccc1)C(=O)O,Activity,[1],0.3%
CC[C@H](C)[C@H](NC(=O)[C@@H](Cc1ccc(O)cc1)NC(=O)[C@@H](NC(=O)[C@H](CCCN=C(N)N)NC(=O)CNC)C(C)C)C(=O)N[C@@H](Cc1c[nH]cn1)C(=O)N1CCC[C@H]1C(=O)N[C@@H](Cc1ccccc1)C(=O)O,pA2,[2],< 6.5
CC[C@H](C)[C@H](NC(=O)[C@@H](NC(=O)[C@H](CCCN=C(N)N)NC(=O)CNC)C(C)C)C(=O)N[C@H](C(=O)N[C@@H](Cc1c[nH]cn1)C(=O)N1CCC[C@H]1C(=O)N[C@@H](Cc1ccccc1)C(=O)O)[C@@H](C)CC,pA2,[2],< 6
CC[C@H](C)[C@H](NC(=O)[C@H](Cc1ccc(OC)cc1)NC(=O)[C@@H](NC(=O)[C@H](CCCN=C(N)N)NC(=O)[C@H](C)N)C(C)C)C(=O)N[C@@H](Cc1c[nH]cn1)C(=O)N1CCC[C@@H]1C(=O)N[C@@H](Cc1ccccc1)C(=O)O,Activity,[1],< 0.1%
CC[C@H](C)[C@H](NC(=O)[C@H]1CCCN1C(=O)[C@H](Cc1c[nH]cn1)NC(=O)[C@@H](NC(=O)[C@@H](Cc1ccc(O)cc1)NC(=O)[C@@H](NC(=O)[C@H](CCCN=C(N)N)NC(=O)CNC)C(C)C)[C@@H](C)CC)C(=O)O,Activity,[1],< 0.1%
CC[C@H](C)[C@H](NC(=O)[C@@H](NC(=O)[C@@H](NC(=O)[C@H](CCCN=C(N)N)NC(=O)CNC)C(C)C)[C@@H](C)O)C(=O)N[C@@H](Cc1c[nH]cn1)C(=O)N1CCC[C@H]1C(=O)N[C@@H](Cc1ccccc1)C(=O)O,pA2,[2],< 6
CC[C@H](C)[C@H](NC(=O)[C@@H]1CCCN1C(=O)[C@H](Cc1c[nH]cn1)NC(=O)[C@@H](NC(=O)[C@H](Cc1ccc(OC)cc1)NC(=O)[C@@H](NC(=O)[C@H](CCCN=C(N)N)NC(=O)CNC)C(C)C)[C@@H](C)CC)C(=O)O,Activity,[1],< 0.1%
same,pA2,[2],6.6
CC[C@H](C)[C@H](NC(=O)[C@H](Cc1ccc(OC)cc1)NC(=O)[C@@H](NC(=O)[C@H](CCCN=C(N)N)NC(=O)[C@@H]1CCCN1)C(C)C)C(=O)N[C@@H](Cc1c[nH]cn1)C(=O)N1CCC[C@H]1C(=O)N[C@@H](Cc1ccccc1)C(=O)O,pA2,[2],< 6
CC[C@H](C)[C@H](NC(=O)[C@@H]1C[C@@H](O)CN1C(=O)[C@@H](NC(=O)[C@H](CCCN=C(N)N)NC(=O)CNC)C(C)C)C(=O)N[C@@H](Cc1c[nH]cn1)C(=O)N1CCC[C@@H]1C(=O)N[C@@H](Cc1ccccc1)C(=O)O,Activity,[1],< 0.1%
CC[C@H](C)[C@H](NC(=O)[C@@H]1C[C@@H](O)CN1C(=O)[C@@H](NC(=O)[C@H](CCCN=C(N)N)NC(=O)CNC)C(C)C)C(=O)N[C@@H](Cc1c[nH]cn1)C(=O)N1CCC[C@H]1C(=O)N[C@@H](Cc1ccccc1)C(=O)O,pA2,[2],< 5
